One data set concerns Salmonella typhimurium. Nature of the data set: Antibacterial activity against Salmonella Typhimurium ATCC 35986 after 48 hrs by microtiter broth dilution method. It counts as functional, Salmonella enterica subsp. enterica serovar Typhimurium. To be noted: Salmonella enterica, ATCC 35986, 48 h. The method, boiled down: (§1)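 Terrestrial bacterial strains at 2×10^8 cells/mL were incubated with compound for 48 h at 25 °C in trypsic soy broth. MIC was read by microtiter broth dilution against a culture-medium control.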

The subject of data set [1] is Exanthemachrysis gayraliae. Nature of the data set: Antimicrobial activity against Exanthemachrysis gayraliae AC 15 after 48 hrs. Type of data set: functional. The essentials: (§2)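 Microalgal cultures (0.4 μg/mL chlorophyll A) in F/2 medium were incubated with compound for 48 h at 18 °C under a 15:9 light:dark cycle with cool-white fluorescent light at 54 μmol photons/m²·s. Relative optical density at 600 nm gave the MIC versus a seawater control.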

The subject of the next data set is Vibrio aestuarianus. Nature of the data set: Antibacterial activity against Vibrio aestuarianus ATCC 35048 after 48 hrs by microtiter broth dilution method. Type of data set: functional. To be noted: ATCC 35048, 48 h. The essentials: (§3)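 Marine bacterial strains at 2×10^8 cells/mL were exposed to compound for 48 h at 25 °C in Mueller Hinton broth supplemented with NaCl (15 g/L). MIC was set by microtiter broth dilution against a culture-medium control.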

The next data set has as its system Chrysotila roscoffensis. Nature of the data set: Antimicrobial activity against Pleurochrysis roscoffensis AC 238 after 48 hrs. It counts as functional, organism-based. The essentials:
as §2

The subject of the next data set is Bacillus subtilis. Description: Antibacterial activity against Bacillus subtilis ATCC 55572 after 48 hrs by microtiter broth dilution method. It counts as functional. To be noted: ATCC 55572, 48 h. The essentials:
as §1

The test system of a further data set is Polaribacter irgensii. Description: Antibacterial activity against Polaribacter irgensii ATCC 700398 after 48 hrs by microtiter broth dilution method. To be noted: ATCC 700398, 48 h. Type of data set: functional. The essentials:
as §3

In the next data set the test system is Escherichia coli. Description: Antibacterial activity against Escherichia coli ATCC 35049 after 48 hrs by microtiter broth dilution method. To be noted: ATCC 35049, 48 h. It counts as functional. The method, boiled down: as §1
Data set [2] can be described thus: Toxicity against Echinus esculentus larvae after 48 hrs. The essentials:
(§4)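 Larvae incubated with compounds at 0.5, 1, 2.5, 5, 10, 25, 50 and 100 μg/mL, 10–15 larvae per well in 2 mL solution. Viable larvae counted after 48 h exposure. LC50 is the concentration giving 50% mortality relative to control, derived by curve fitting. Six replicates per test and control, with two batches of organisms.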

The nature of data set [3]: Toxicity against Crassostrea gigas larvae after 48 hrs. The essentials:
as §4

For the next data set, the system named is Cylindrotheca closterium. Description: Antimicrobial activity against Cylindrotheca closterium AC 170 after 48 hrs. It counts as functional, organism-based. The method, boiled down:
as §2

For data set [4], the system named is Pseudoalteromonas distincta. Nature of the data set: Antibacterial activity against Pseudoalteromonas elyakovii ATCC 700519 after 48 hrs by microtiter broth dilution method. It counts as functional. To be noted: ATCC 700519, 48 h. The essentials:
as §3

A short description of data set [5]: Inhibition of Mytilus edulis phenoloxidase after 2 hrs. The method, boiled down:
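Purified mussel phenoloxidase was preincubated with compound for 2 h. Activity was then followed as the rise in absorbance at 475 nm with L-Dopa (10 mM) as substrate, and percent inhibition was calculated against the control.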

For a further data set, the system named is Ulva intestinalis. Nature of the data set: Antimicrobial activity against Ulva intestinalis after 48 hrs. Type of data set: functional, organism-based. The method, boiled down: (§5)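 Spores (3000 spores/mL) in F/2 medium were exposed to compound for 48 h at 18 °C under a 15:9 light:dark cycle with cool-white fluorescent light at 54 μmol photons/m²·s. Germination and attachment rates were then scored.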

The next data set deals with Sargassum muticum. Description: Antimicrobial activity against Sargassum muticum after 48 hrs. Type of data set: functional, organism-based. The essentials:
as §5

Converted amounts (≈) assume the structure as drawn. The source made the active and inactive calls. No cut-off for these calls is given here. Bounds are passed on as bounds.

As for `COc1cc(C)c(O)c(C/C=C(\C)C[C@]2(O)C[C@@]3(C)CCC[C@]3(C)C(=O)[C@@H]2CC(C)(C)O)c1`, the MIC (against Salmonella typhimurium; in the data set on Vibrio aestuarianus; in the data set on Bacillus subtilis; against Polaribacter irgensii; with Escherichia coli; in [4]) was > 100 µg/mL each time. Besides, the outcome (in [1]; in the data set with Chrysotila roscoffensis; with Cylindrotheca closterium) was inactive. Also, the LC50 at 48 h in [2] and in data set [3] was > 100 µg/mL each time.

On to `COc1cc(C)c2c(c1)C=C[C@](C)(CC1=C(CC(C)(C)O)C(=O)[C@@]3(C)CCC[C@]3(C)C1)O2`, for which the IC50 in data set [5] was 1 µg/mL (≈ 2.28 µM); with Ulva intestinalis, > 100 µg/mL; in the data set with Sargassum muticum, 2.5 µg/mL (≈ 5.7 µM). Moreover, the minimum inhibitory concentration (MIC) (with Salmonella typhimurium; with Vibrio aestuarianus; in the data set with Bacillus subtilis; against Polaribacter irgensii; against Escherichia coli; in [4]) was > 100 µg/mL in each case. Also, the outcome (in data set [1]; in the data set on Chrysotila roscoffensis; in the data set on Cylindrotheca closterium) was inactive. The 50% lethal concentration (LC50) at 48 h in data set [2] and in [3] was > 100 µg/mL throughout.

Regarding `CC1=C(CC(C)(C)O)C(=O)[C@@]2(C)CCC[C@]2(C)C1`, the half-maximal inhibitory concentration (IC50) (in data set [5]; in the data set with Ulva intestinalis; with Sargassum muticum) was 1 µg/mL (≈ 3.99 µM) throughout. Further, the MIC against Salmonella typhimurium is > 100 µg/mL; in data set [1] (AC 15, 48 h), 1 µg/mL (≈ 3.99 µM); in the data set on Vibrio aestuarianus it was > 100 µg/mL; in the data set on Bacillus subtilis, > 100 µg/mL; against Polaribacter irgensii, > 100 µg/mL; with Escherichia coli, > 100 µg/mL. The minimal inhibitory concentration (MIC) in data set [4] was > 100 µg/mL. The result with Chrysotila roscoffensis and in the data set on Cylindrotheca closterium was inactive. Moreover, the LC50 at 48 h in data set [2] and in [3] was > 100 µg/mL each time.

Consider `CC(=O)/C=C1\C[C@@]2(C)CCC[C@]2(C)C2=C1CC(C)(C)O2`, for which the IC50 in data set [5] is 2.5 µg/mL (≈ 9.11 µM); with Ulva intestinalis it was 2.5 µg/mL (≈ 9.11 µM); in the data set on Sargassum muticum, > 100 µg/mL. The minimal inhibitory concentration (MIC) (against Salmonella typhimurium; against Vibrio aestuarianus; in the data set on Bacillus subtilis; against Polaribacter irgensii; in the data set on Escherichia coli; in [4]) was > 100 µg/mL throughout. The outcome (in data set [1]; in the data set on Chrysotila roscoffensis; with Cylindrotheca closterium) was inactive. Besides, the LC50 at 48 h in data set [2] and in [3] was > 100 µg/mL in each case.

As for `COc1cc(C)c2c(c1)C=C[C@@](C)(CC1=C(CC(C)(C)O)C(=O)[C@@]3(C)CCC[C@]3(C)C1)O2`, the MIC (against Salmonella typhimurium; in the data set with Vibrio aestuarianus; with Bacillus subtilis; against Polaribacter irgensii; in the data set with Escherichia coli; in [4]) was > 100 µg/mL each time. Besides, the outcome (in data set [1]; in the data set on Chrysotila roscoffensis; in the data set with Cylindrotheca closterium) was inactive. In addition, the median lethal concentration (LC50) at 48 h in data set [2] and in data set [3] was > 100 µg/mL in each case.

As to `COc1cc(C)c(O)c(C/C=C(\C)CC2=C(CC(C)(C)O)C(=O)[C@@]3(C)CCC[C@]3(C)C2)c1`, the minimal inhibitory concentration (MIC) (in the data set with Salmonella typhimurium; against Vibrio aestuarianus; in the data set on Bacillus subtilis; in the data set on Polaribacter irgensii; with Escherichia coli; in data set [4]) was > 100 µg/mL throughout. Also, the outcome (in [1]; in the data set on Chrysotila roscoffensis; in the data set on Cylindrotheca closterium) was inactive. Besides, the median lethal concentration (LC50) at 48 h in data set [2] and in [3] was > 100 µg/mL each time.

Values taken from ChEMBL document CHEMBL1154141, “Meroditerpenoids and derivatives from the brown alga Cystoseira baccata and their antifouling properties” (J Nat Prod, 2008).
